According to ChEMBL document CHEMBL1649446, “Comparative antipneumococcal activities of sulopenem and other drugs” (2009):
≈ marks a conversion by molar mass, not a printed value.

What was measured:
Type in all cases: functional
[1] = system: Streptococcus pneumoniae; experiment: Antimicrobial activity against Streptococcus pneumoniae isolate 1055 by agar dilution method
[2] = system: Streptococcus pneumoniae; experiment: Antimicrobial activity against Streptococcus pneumoniae isolate 1564 by agar dilution method
[3] = system: Streptococcus pneumoniae; experiment: Antimicrobial activity against Streptococcus pneumoniae 1 by time-kill analysis
Procedure, shortened: (§1)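 Time-kill in cation-adjusted Mueller-Hinton broth with 5% lysed horse blood; inocula 5 × 105 to 5 × 10^6 CFU/ml; drugs at MIC, 2× and 4× MIC; 35°C shaking water bath; viable counts at 0, 3, 6, 12 and 24 h. Bactericidal if ≥3 log10 CFU/ml (99.9%) reduction from original inoculum; 90% and 99% killing also scored.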

[4] = system: Streptococcus pneumoniae; experiment: Antimicrobial activity against Streptococcus pneumoniae 4 by time-kill analysis
Procedure, shortened: as §1, with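 “12,” for “12 and”, “=” for “if”, “drop” for “reduction”, “90%/99%/99.9%” for “90% and 99%”, “scored per strain.” for “also scored.”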

[5] = system: Streptococcus pneumoniae; experiment: Antimicrobial activity against Streptococcus pneumoniae 10 by time-kill analysis
Procedure, shortened: as §1, with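 “12,” for “12 and”, “=” for “if”, “drop” for “reduction”, “90%/99%/99.9%” for “90% and 99%”, “scored per strain.” for “also scored.”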

[6] = system: Streptococcus pneumoniae; experiment: Antimicrobial activity against Streptococcus pneumoniae 12 by time-kill analysis
Procedure, shortened: as §1, with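 “12,” for “12 and”, “=” for “if”, “drop” for “reduction”, “90%/99%/99.9%” for “90% and 99%”, “scored per strain.” for “also scored.”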

[7] = system: Streptococcus pneumoniae; experiment: Antimicrobial activity against Streptococcus pneumoniae 8 by time-kill analysis
Procedure, shortened: as §1, with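 “12,” for “12 and”, “=” for “if”, “drop” for “reduction”, “90%/99%/99.9%” for “90% and 99%”, “scored per strain.” for “also scored.”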

[8] = system: Streptococcus pneumoniae; experiment: Antimicrobial activity against Streptococcus pneumoniae 2 by time-kill analysis
Procedure, shortened: as §1, with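 “12,” for “12 and”, “=” for “if”, “drop” for “reduction”, “90%/99%/99.9%” for “90% and 99%”, “scored per strain.” for “also scored.”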

[9] = system: Streptococcus pneumoniae; experiment: Antimicrobial activity against Streptococcus pneumoniae 3 by time-kill analysis
Procedure, shortened: as §1, with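 “12,” for “12 and”, “=” for “if”, “drop” for “reduction”, “90%/99%/99.9%” for “90% and 99%”, “scored per strain.” for “also scored.”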

[10] = system: Streptococcus pneumoniae; experiment: Antimicrobial activity against Streptococcus pneumoniae 9 by time-kill analysis; procedure, shortened: as §1
[11] = system: Streptococcus pneumoniae; experiment: Antimicrobial activity against Streptococcus pneumoniae isolate 2686 by agar dilution method
Procedure, shortened: (§2)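 Agar dilution MIC on Mueller-Hinton agar with 5% sheep blood, inocula 10^4 CFU/spot; amoxicillin-clavulanate combined 1:2; S. pneumoniae ATCC 49619 quality control each run.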

[12] = system: Streptococcus pneumoniae; experiment: Antimicrobial activity against penicillin-resistant Streptococcus pneumoniae by agar dilution method; procedure, shortened: as §2
[13] = system: Streptococcus pneumoniae; experiment: Antimicrobial activity against Streptococcus pneumoniae isolate 33 by agar dilution method; procedure, shortened: as §2
[14] = system: Streptococcus pneumoniae; experiment: Antimicrobial activity against Streptococcus pneumoniae isolate 2617 by agar dilution method; procedure, shortened: as §2
[15] = system: Streptococcus pneumoniae; experiment: Antimicrobial activity against Streptococcus pneumoniae isolate 3275 by agar dilution method; procedure, shortened: as §2
[16] = system: Streptococcus pneumoniae; experiment: Antimicrobial activity against Streptococcus pneumoniae isolate 3481 by agar dilution method; procedure, shortened: as §2
[17] = system: Streptococcus pneumoniae; experiment: Antimicrobial activity against Streptococcus pneumoniae isolate 2880 by agar dilution method; procedure, shortened: as §2
[18] = system: Streptococcus pneumoniae; experiment: Antimicrobial activity against penicillin-intermediate Streptococcus pneumoniae by agar dilution method
[19] = system: Streptococcus pneumoniae; experiment: Antimicrobial activity against Streptococcus pneumoniae 19A by agar dilution method; procedure, shortened: as §2
[20] = system: Streptococcus pneumoniae; experiment: Antimicrobial activity against Streptococcus pneumoniae isolate 2874 by agar dilution method; procedure, shortened: as §2
[21] = system: Streptococcus pneumoniae; experiment: Antimicrobial activity against Streptococcus pneumoniae isolate 2688 by agar dilution method; procedure, shortened: as §2
[22] = system: Streptococcus pneumoniae; experiment: Antimicrobial activity against Streptococcus pneumoniae isolate 1146 by agar dilution method; procedure, shortened: as §2
[23] = system: Streptococcus pneumoniae; experiment: Antimicrobial activity against Streptococcus pneumoniae isolate 3458 by agar dilution method
[24] = system: Streptococcus pneumoniae; experiment: Antimicrobial activity against Streptococcus pneumoniae isolate 3681 by agar dilution method; procedure, shortened: as §2
[25] = system: Streptococcus pneumoniae; experiment: Antimicrobial activity against Streptococcus pneumoniae isolate 3346 by agar dilution method
[26] = system: Streptococcus pneumoniae; experiment: Antimicrobial activity against Streptococcus pneumoniae isolate 1384 by agar dilution method; procedure, shortened: as §2
[27] = system: Streptococcus pneumoniae; experiment: Antimicrobial activity against Streptococcus pneumoniae isolate 4747 by agar dilution method; procedure, shortened: as §2
[28] = system: Streptococcus pneumoniae; experiment: Antimicrobial activity against Streptococcus pneumoniae isolate 1147 by agar dilution method; procedure, shortened: as §2
[29] = system: Streptococcus pneumoniae; experiment: Antimicrobial activity against Streptococcus pneumoniae isolate 37 by agar dilution method; procedure, shortened: as §2
[30] = system: Streptococcus pneumoniae; experiment: Antimicrobial activity against Streptococcus pneumoniae isolate 3260 by agar dilution method
[31] = system: Streptococcus pneumoniae; experiment: Antimicrobial activity against Streptococcus pneumoniae isolate 24 by agar dilution method
[32] = system: Streptococcus pneumoniae; experiment: Antimicrobial activity against Streptococcus pneumoniae 6 by time-kill analysis
Procedure, shortened: as §1, with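 “12,” for “12 and”, “=” for “if”, “drop” for “reduction”, “90%/99%/99.9%” for “90% and 99%”, “scored per strain.” for “also scored.”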

[33] = system: Streptococcus pneumoniae; experiment: Antimicrobial activity against Streptococcus pneumoniae isolate 3412 by agar dilution method; procedure, shortened: as §2
[34] = system: Streptococcus pneumoniae; experiment: Antimicrobial activity against penicillin-susceptible Streptococcus pneumoniae by agar dilution method
[35] = system: Streptococcus pneumoniae; experiment: Antimicrobial activity against Streptococcus pneumoniae isolate 3791 by agar dilution method; procedure, shortened: as §2
[36] = system: Streptococcus pneumoniae; experiment: Antimicrobial activity against Streptococcus pneumoniae 11 by time-kill analysis
Procedure, shortened: as §1, with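 “12,” for “12 and”, “=” for “if”, “drop” for “reduction”, “90%/99%/99.9%” for “90% and 99%”, “scored per strain.” for “also scored.”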

[37] = system: Streptococcus pneumoniae; experiment: Antimicrobial activity against Streptococcus pneumoniae isolate 1397 by agar dilution method; procedure, shortened: as §2
[38] = system: Streptococcus pneumoniae; experiment: Antimicrobial activity against Streptococcus pneumoniae isolate 1424 by agar dilution method; procedure, shortened: as §2
[39] = system: Streptococcus pneumoniae; experiment: Antimicrobial activity against Streptococcus pneumoniae 5 by time-kill analysis; procedure, shortened: as §1
[40] = system: Streptococcus pneumoniae; experiment: Antimicrobial activity against Streptococcus pneumoniae 7 by time-kill analysis
Procedure, shortened: as §1, with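 “12,” for “12 and”, “=” for “if”, “drop” for “reduction”, “90%/99%/99.9%” for “90% and 99%”, “scored per strain.” for “also scored.”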

[41] = system: Streptococcus pneumoniae; experiment: Antimicrobial activity against Streptococcus pneumoniae isolate 3282 by agar dilution method
[42] = system: Streptococcus pneumoniae; experiment: Antimicrobial activity against Streptococcus pneumoniae isolate 3587 by agar dilution method
[43] = system: Streptococcus pneumoniae; experiment: Antimicrobial activity against Streptococcus pneumoniae isolate 4755 by agar dilution method; procedure, shortened: as §2
[44] = system: Streptococcus pneumoniae; experiment: Antimicrobial activity against Streptococcus pneumoniae isolate 3263 by agar dilution method
[45] = system: Streptococcus pneumoniae; experiment: Antimicrobial activity against Streptococcus pneumoniae isolate 1394 by agar dilution method
[46] = system: Streptococcus pneumoniae; experiment: Antimicrobial activity against Streptococcus pneumoniae isolate 3455 by agar dilution method
[47] = system: Streptococcus pneumoniae; experiment: Antimicrobial activity against Streptococcus pneumoniae isolate 3374 by agar dilution method; procedure, shortened: as §2

COc1c(N2C[C@@H]3CCCN[C@@H]3C2)c(F)cc2c(=O)c(C(=O)O)cn(C3CC3)c12 [MOXIFLOXACIN] showed an MIC [1] of 4 µg/mL (≈ 9.96 µM), an MIC [2] of 0.25 µg/mL (≈ 0.623 µM) and an MIC [3] of 4 µg/mL (≈ 9.96 µM). For the same compound, the MIC [4] was 2 µg/mL (≈ 4.98 µM).
C[C@@H](O)[C@H]1C(=O)N2C(C(=O)O)=C(S[C@H]3CC[S@@+]([O-])C3)S[C@H]12 [SULOPENEM] gave an MIC [5] of 0.06 µg/mL (≈ 0.172 µM), an MIC [6] of 0.5 µg/mL (≈ 1.43 µM) and an MIC [7] of 1 µg/mL (≈ 2.86 µM). The MIC [8] was 0.008 µg/mL (≈ 0.0229 µM), the MIC [9] was 0.12 µg/mL (≈ 0.343 µM) and the MIC [10] was 0.12 µg/mL (≈ 0.343 µM). It also gave an MIC [11] of 1 µg/mL (≈ 2.86 µM), an MIC50 [12] of 0.25 µg/mL (≈ 0.715 µM) and an MIC90 [12] of 0.5 µg/mL (≈ 1.43 µM). It also gave an MIC [13] of 1 µg/mL (≈ 2.86 µM), an MIC [14] of 0.25 µg/mL (≈ 0.715 µM) and an MIC [15] of 0.125 µg/mL (≈ 0.358 µM). The MIC [16] was 0.25 µg/mL (≈ 0.715 µM), the MIC [17] was 0.5 µg/mL (≈ 1.43 µM) and the MIC50 [18] was 0.06 µg/mL (≈ 0.172 µM). For the same compound, the MIC90 [18] was 0.25 µg/mL (≈ 0.715 µM), the MIC [1] was 0.25 µg/mL (≈ 0.715 µM) and the MIC50 [19] was 1 µg/mL (≈ 2.86 µM). It also gave an MIC90 [19] of 2 µg/mL (≈ 5.72 µM), an MIC [20] of 1 µg/mL (≈ 2.86 µM) and an MIC [21] of 1 µg/mL (≈ 2.86 µM). It also gave an MIC [2] of 0.5 µg/mL (≈ 1.43 µM), an MIC [22] of 1 µg/mL (≈ 2.86 µM) and an MIC [23] of 1 µg/mL (≈ 2.86 µM). For the same compound, the MIC [3] was 0.008 µg/mL (≈ 0.0229 µM), the MIC [24] was 0.25 µg/mL (≈ 0.715 µM) and the MIC [25] was 0.5 µg/mL (≈ 1.43 µM). For the same compound, the MIC [26] was 0.25 µg/mL (≈ 0.715 µM), the MIC [27] was 0.25 µg/mL (≈ 0.715 µM) and the MIC [28] was 1 µg/mL (≈ 2.86 µM). For the same compound, the MIC [29] was 1 µg/mL (≈ 2.86 µM), the MIC [30] was 0.5 µg/mL (≈ 1.43 µM) and the MIC [31] was 0.5 µg/mL (≈ 1.43 µM). It also gave an MIC [32] of 0.12 µg/mL (≈ 0.343 µM), an MIC [33] of 0.125 µg/mL (≈ 0.358 µM) and an MIC50 [34] of 0.008 µg/mL (≈ 0.0229 µM). The MIC90 [34] was 0.016 µg/mL (≈ 0.0458 µM), the MIC [35] was 0.25 µg/mL (≈ 0.715 µM) and the MIC [36] was 1 µg/mL (≈ 2.86 µM). The MIC [37] was 0.5 µg/mL (≈ 1.43 µM), the MIC [38] was 0.5 µg/mL (≈ 1.43 µM) and the MIC [39] was 1 µg/mL (≈ 2.86 µM). The MIC [4] was 0.5 µg/mL (≈ 1.43 µM), the MIC [40] was 1 µg/mL (≈ 2.86 µM) and the MIC [41] was 0.5 µg/mL (≈ 1.43 µM). It also gave an MIC [42] of 0.25 µg/mL (≈ 0.715 µM), an MIC [43] of 0.5 µg/mL (≈ 1.43 µM) and an MIC [44] of 0.25 µg/mL (≈ 0.715 µM). The MIC [45] was 0.5 µg/mL (≈ 1.43 µM), the MIC [46] was 1 µg/mL (≈ 2.86 µM) and the MIC [47] was 0.25 µg/mL (≈ 0.715 µM).
CC[C@H]1OC(=O)[C@H](C)C(=O)[C@H](C)[C@@H](O[C@@H]2O[C@H](C)C[C@H](N(C)C)[C@H]2O)[C@](C)(OC)C[C@@H](C)C(=O)[C@H](C)[C@H]2N(CCCCn3cnc(-c4cccnc4)c3)C(=O)O[C@]12C [TELITHROMYCIN] showed an MIC [5] of 0.008 µg/mL (≈ 0.00985 µM), an MIC [6] of 0.016 µg/mL (≈ 0.0197 µM) and an MIC [7] of 0.12 µg/mL (≈ 0.148 µM). It also gave an MIC [8] of 0.008 µg/mL (≈ 0.00985 µM), an MIC [9] of 0.12 µg/mL (≈ 0.148 µM) and an MIC [10] of 0.008 µg/mL (≈ 0.00985 µM). It also gave an MIC [3] of 0.03 µg/mL (≈ 0.0369 µM), an MIC [32] of 0.004 µg/mL (≈ 0.00493 µM) and an MIC [36] of 0.03 µg/mL (≈ 0.0369 µM). The MIC [39] was 0.12 µg/mL (≈ 0.148 µM), the MIC [4] was 0.008 µg/mL (≈ 0.00985 µM) and the MIC [40] was 0.06 µg/mL (≈ 0.0739 µM).
